Reference: ChEMBL document CHEMBL4689842, “EUbOPEN Chemogenomics Library wave 1” (2021)

Test system: Fibroblast
Experiment: Multiplex assay against human fibroblast
Assay type: toxicity, cell-based
Procedure, shortened: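 With compound added, live cells were imaged on a CQ1 microscope at 37°C and 5% CO2; staining with Hoechst33342, BioTracker Green Microtubule Cytoskeleton Dye, MitoTracker Red and Annexin V Alexa Fluor 680 had been done at seeding. The CellPathfinder machine-learning gating scheme split cells into Hoechst high-intensity objects or normal cells, normal cells into healthy, pyknosed or fragmented nuclei, and pyknosed cells into mitotic or apoptotic. The tubulin, mitochondrial-mass and membrane-permeability phenotypes are per cents of healthy-nucleus cells.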

[1] = 12 h, 1 µM, compound concentration 1 uM, replicate 1
[2] = 12 h, 1 µM, compound concentration 1 uM, replicate 2
[3] = 12 h, 10 µM, compound concentration 10 uM, replicate 1
[4] = 12 h, 10 µM, compound concentration 10 uM, replicate 2
[5] = 24 h, 1 µM, compound concentration 1 uM, replicate 1
[6] = 24 h, 1 µM, compound concentration 1 uM, replicate 2
[7] = 24 h, 10 µM, compound concentration 10 uM, replicate 1
[8] = 24 h, 10 µM, compound concentration 10 uM, replicate 2
[9] = 48 h, 1 µM, compound concentration 1 uM, replicate 1
[10] = 48 h, 1 µM, compound concentration 1 uM, replicate 2
[11] = 48 h, 10 µM, compound concentration 10 uM, replicate 1
[12] = 48 h, 10 µM, compound concentration 10 uM, replicate 2

CN1CCN(CCOc2cc(OC3CCOCC3)c3c(Nc4c(Cl)ccc5c4OCO5)ncnc3c2)CC1 [SARACATINIB]
Population Apoptotic (%) [1]: 59% | Population Fragmented Nuclei (%) [1]: 22% | Population Healthy Nuclei (%) [1]: 49% | Population Hoechst High Intensity Objects (%) [1]: 10% | Population Membrane Permeable-Phenotype (%) [1]: 24% | Population Mitochondria Different-Phenotype (%) [1]: 9% | Population Mitotic Cells (%) [1]: 40% | Population Normal (%) [1]: 89% | Population Pyknosed Nuclei (%) [1]: 27% | Population Tubulin-Different-Phenotype (%) [1]: 43% | Population Apoptotic (%) [2]: 70% | Population Fragmented Nuclei (%) [2]: 9% | Population Healthy Nuclei (%) [2]: 72% | Population Membrane Permeable-Phenotype (%) [2]: 0% | Population Mitochondria Different-Phenotype (%) [2]: 23% | Population Mitotic Cells (%) [2]: 30% | Population Normal (%) [2]: 90% | Population Pyknosed Nuclei (%) [2]: 18% | Population Tubulin-Different-Phenotype (%) [2]: 10% | Population Apoptotic (%) [3]: 60% | Population Fragmented Nuclei (%) [3]: 20% | Population Healthy Nuclei (%) [3]: 57% | Population Hoechst High Intensity Objects (%) [3]: 13% | Population Membrane Permeable-Phenotype (%) [3]: 16% | Population Mitochondria Different-Phenotype (%) [3]: 21% | Population Mitotic Cells (%) [3]: 39% | Population Normal (%) [3]: 86% | Population Pyknosed Nuclei (%) [3]: 21% | Population Tubulin-Different-Phenotype (%) [3]: 91% | Population Apoptotic (%) [4]: 75% | Population Fragmented Nuclei (%) [4]: 9% | Population Healthy Nuclei (%) [4]: 71% | Population Hoechst High Intensity Objects (%) [4]: 7% | Population Membrane Permeable-Phenotype (%) [4]: 21% | Population Mitochondria Different-Phenotype (%) [4]: 100% | Population Mitotic Cells (%) [4]: 25% | Population Normal (%) [4]: 92% | Population Pyknosed Nuclei (%) [4]: 18% | Population Tubulin-Different-Phenotype (%) [4]: 100% | Population Apoptotic (%) [5]: 47% | Population Fragmented Nuclei (%) [5]: 22% | Population Healthy Nuclei (%) [5]: 61% | Population Hoechst High Intensity Objects (%) [5]: 12% | Population Membrane Permeable-Phenotype (%) [5]: 17% | Population Mitochondria Different-Phenotype (%) [5]: 6% | Population Mitotic Cells (%) [5]: 52% | Population Normal (%) [5]: 87% | Population Pyknosed Nuclei (%) [5]: 16% | Population Tubulin-Different-Phenotype (%) [5]: 35% | Population Apoptotic (%) [6]: 50% | Population Fragmented Nuclei (%) [6]: 14% | Population Healthy Nuclei (%) [6]: 67% | Population Hoechst High Intensity Objects (%) [6]: 8% | Population Membrane Permeable-Phenotype (%) [6]: 6% | Population Mitochondria Different-Phenotype (%) [6]: 13% | Population Mitotic Cells (%) [6]: 50% | Population Normal (%) [6]: 91% | Population Pyknosed Nuclei (%) [6]: 18% | Population Tubulin-Different-Phenotype (%) [6]: 4% | Population Apoptotic (%) [7]: 50% | Population Fragmented Nuclei (%) [7]: 32% | Population Healthy Nuclei (%) [7]: 57% | Population Hoechst High Intensity Objects (%) [7]: 26% | Population Membrane Permeable-Phenotype (%) [7]: 11% | Population Mitochondria Different-Phenotype (%) [7]: 22% | Population Mitotic Cells (%) [7]: 50% | Population Normal (%) [7]: 73% | Population Pyknosed Nuclei (%) [7]: 10% | Population Tubulin-Different-Phenotype (%) [7]: 89% | Population Apoptotic (%) [8]: 85% | Population Fragmented Nuclei (%) [8]: 11% | Population Healthy Nuclei (%) [8]: 54% | Population Hoechst High Intensity Objects (%) [8]: 8% | Population Membrane Permeable-Phenotype (%) [8]: 21% | Population Mitochondria Different-Phenotype (%) [8]: 96% | Population Mitotic Cells (%) [8]: 14% | Population Normal (%) [8]: 91% | Population Pyknosed Nuclei (%) [8]: 34% | Population Tubulin-Different-Phenotype (%) [8]: 93% | Population Apoptotic (%) [9]: 55% | Population Fragmented Nuclei (%) [9]: 40% | Population Healthy Nuclei (%) [9]: 52% | Population Hoechst High Intensity Objects (%) [9]: 10% | Population Membrane Permeable-Phenotype (%) [9]: 11% | Population Mitochondria Different-Phenotype (%) [9]: 2% | Population Mitotic Cells (%) [9]: 44% | Population Normal (%) [9]: 89% | Population Pyknosed Nuclei (%) [9]: 6% | Population Tubulin-Different-Phenotype (%) [9]: 31% | Population Apoptotic (%) [10]: 66% | Population Fragmented Nuclei (%) [10]: 31% | Population Healthy Nuclei (%) [10]: 66% | Population Hoechst High Intensity Objects (%) [10]: 41% | Population Membrane Permeable-Phenotype (%) [10]: 15% | Population Mitochondria Different-Phenotype (%) [10]: 1% | Population Mitotic Cells (%) [10]: 33% | Population Normal (%) [10]: 58% | Population Pyknosed Nuclei (%) [10]: 2% | Population Tubulin-Different-Phenotype (%) [10]: 51% | Population Apoptotic (%) [11]: 71% | Population Fragmented Nuclei (%) [11]: 31% | Population Healthy Nuclei (%) [11]: 62% | Population Hoechst High Intensity Objects (%) [11]: 35% | Population Membrane Permeable-Phenotype (%) [11]: 8% | Population Mitochondria Different-Phenotype (%) [11]: 13% | Population Mitotic Cells (%) [11]: 28% | Population Normal (%) [11]: 64% | Population Pyknosed Nuclei (%) [11]: 6% | Population Tubulin-Different-Phenotype (%) [11]: 89% | Population Apoptotic (%) [12]: 0% | Population Fragmented Nuclei (%) [12]: 44% | Population Healthy Nuclei (%) [12]: 55% | Population Hoechst High Intensity Objects (%) [12]: 27% | Population Membrane Permeable-Phenotype (%) [12]: 12% | Population Mitochondria Different-Phenotype (%) [12]: 23% | Population Mitotic Cells (%) [12]: 0% | Population Normal (%) [12]: 72% | Population Pyknosed Nuclei (%) [12]: 0% | Population Tubulin-Different-Phenotype (%) [12]: 93%
